Laboratory results reported in ChEMBL document CHEMBL1781879, “Synthesis and biological characterization of arylomycin B antibiotics” (2011).
Values after ≈ are worked out from the molar mass of the structure shown.

How the values were obtained:
[1] = Antibacterial activity against 1 x 10^7 CFU/mL Escherichia coli MG1655 PAS0260 harboring LepB P84L mutant in cation-adjusted Mueller Hinton 2 broth after 24 hrs by CLSI broth microdilution method; type: functional, Escherichia coli str. K-12 substr. MG1655; conditions: PAS0260, 24 h
Summary of the method: (§1)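 CLSI broth microdilution in cation-adjusted Mueller Hinton II broth. Inoculum made by suspending organisms grown on solid media in the same broth and diluting to 1×10^7 CFU/ml; 5 μl added to 100 μl medium containing graded compound concentrations. MIC is the lowest concentration preventing visible growth, from at least three independent experiments.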

[2] = tested on: Staphylococcus epidermidis; test: Antibacterial activity against 1 x 10^7 CFU/mL wild-type Staphylococcus epidermidis RP62A in cation-adjusted Mueller Hinton 2 broth after 24 hrs by CLSI broth microdilution method; type: functional
Summary of the method: (§2)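 CLSI broth microdilution. Bacteria from solid media were suspended in the test broth at 1×10^7 cfu/ml, and 5 μl was added to 100 μl medium containing compound. Media were cation-adjusted Mueller Hinton II (R. opacus, S. epidermidis), Todd Hewitt (S. pyogenes, S. pneumoniae) and Trypticase Soy Yeast broth (L. lactis). MIC was the lowest concentration inhibiting visible growth, from at least three independent experiments.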

Rhodococcus opacus = test: Antibacterial activity against 1 x 10^7 CFU/mL Rhodococcus opacus DSM 1069 in cation-adjusted Mueller Hinton 2 broth after 24 hrs by CLSI broth microdilution method; type: functional; conditions: DSM 1069, 24 h; summary of the method: as §2
Pseudomonas aeruginosa = test: Antibacterial activity against 1 x 10^7 CFU/mL Pseudomonas aeruginosa PAO1 PAS2008 harboring LepB P84L mutant in cation-adjusted Mueller Hinton 2 broth after 24 hrs by CLSI broth microdilution method; type: functional; conditions: PAO1 PAS2008, 24 h; summary of the method: as §1
Brevibacillus brevis = test: Antibacterial activity against 1 x 10^6 CFU/mL Brevibacillus brevis ATCC 8246 in cation-adjusted Mueller Hinton 2 broth after 24 hrs by CLSI broth microdilution method; type: functional; conditions: ATCC 8246, 24 h
Summary of the method: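 Brevibacillus brevis: 10⁶ cfu inoculated into 1 ml cultures in cation-adjusted Mueller Hinton II broth with compound and 1% DMSO final. Parallel tubes used 0.8% nutrient broth with 0.5% NaCl or without NaCl. Cultures shaken at 28 °C for 24 h. MIC was the lowest concentration inhibiting visible growth.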

[3] = Antibacterial activity against 1 x 10^7 CFU/mL Staphylococcus aureus NCTC 8325 PAS8001 harboring SpsB P29S mutant in cation-adjusted Mueller Hinton 2 broth after 24 hrs by CLSI broth microdilution method; type: functional, Staphylococcus aureus subsp. aureus NCTC 8325; conditions: PAS8001, 24 h; summary of the method: as §1
Streptococcus agalactiae = test: Antibacterial activity against 1 x 10^7 CFU/mL Streptococcus agalactiae COH1 after 24 hrs by CLSI broth microdilution method; type: functional; conditions: COH1, 24 h
Summary of the method: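 Streptococcus agalactiae tested by CLSI broth microdilution in both cation-adjusted Mueller Hinton II and Todd Hewitt broth. Inoculum was a suspension from solid media at 1×10^7 cfu/ml, with 5 μl added to 100 μl medium containing compound. MIC was the lowest concentration inhibiting visible growth, from at least three independent experiments.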

Streptococcus pneumoniae = test: Antibacterial activity against 1 x 10^7 CFU/mL Streptococcus pneumoniae R800 in Todd Hewitt broth after 24 hrs by CLSI broth microdilution method; type: functional; conditions: R800, 24 h; summary of the method: as §2
Prescottella equi = test: Antibacterial activity against 1 x 10^7 CFU/mL Rhodococcus equi ATCC 6939 in cation-adjusted Mueller Hinton 2 broth after 24 hrs by CLSI broth microdilution method; type: functional; conditions: Rhodococcus (subgen. Prescottella) equi, ATCC 6939, 24 h; summary of the method: as §1
Streptococcus pyogenes = test: Antibacterial activity against 1 x 10^7 CFU/mL Streptococcus pyogenes M1-5448 in Todd Hewitt broth after 24 hrs by CLSI broth microdilution method; type: functional; conditions: M1-5448, 24 h; summary of the method: as §2
Lactococcus lactis = test: Antibacterial activity against 1 x 10^7 CFU/mL Lactococcus lactis ATCC 19257 in trypticase soy yeast broth after 24 hrs by CLSI broth microdilution method; type: functional; conditions: ATCC 19257, 24 h; summary of the method: as §2
[4] = Antibacterial activity against 1 x 10^7 CFU/mL Staphylococcus epidermidis RP62A PAS9002 harboring Sps1B-S31P mutant in cation-adjusted Mueller Hinton 2 broth after 24 hrs by CLSI broth microdilution method; type: functional; conditions: PAS9002, 24 h; summary of the method: as §1
[5] = tested on: Corynebacterium glutamicum; test: Antibacterial activity against 1 x 10^7 CFU/mL Corynebacterium glutamicum ATCC 44475 in cation-adjusted Mueller Hinton 2 broth after 24 hrs by CLSI broth microdilution method; type: functional; conditions: ATCC 44475, 24 h; summary of the method: as §1

| Structure (SMILES) | MIC [1] | MIC [2] | MIC (Rhodococcus opacus) | MIC (Pseudomonas aeruginosa) | MIC (Brevibacillus brevis) | MIC [3] | MIC (Streptococcus agalactiae) | MIC (Streptococcus pneumoniae) | MIC (Prescottella equi) | MIC (Streptococcus pyogenes) | MIC (Lactococcus lactis) | MIC [4] | MIC [5] |
| --- | --- | --- | --- | --- | --- | --- | --- | --- | --- | --- | --- | --- | --- |
| CCCCCCCCCCCCCCCC(=O)N(C)[C@H](CO)C(=O)N[C@H](C)C(=O)NCC(=O)N(C)[C@@H]1C(=O)N[C@@H](C)C(=O)N[C@H](C(=O)O)Cc2cc(c(O)c([N+](=O)[O-])c2)-c2cc1ccc2O | 2 µg/mL (≈ 2.16 µM) | 0.25 µg/mL (≈ 0.27 µM) | 4 µg/mL (≈ 4.32 µM) | 4 µg/mL (≈ 4.32 µM) | > 64 µg/mL | 4 µg/mL (≈ 4.32 µM) | 8 µg/mL (≈ 8.64 µM) | 16 µg/mL (≈ 17.3 µM) | 32 µg/mL (≈ 34.6 µM) | 4 µg/mL (≈ 4.32 µM) | 32 µg/mL (≈ 34.6 µM) | 8 µg/mL (≈ 8.64 µM) | 2 µg/mL (≈ 2.16 µM) |
| CCCCCCCCCCCCCCCC(=O)N(C)[C@H](CO)C(=O)N[C@H](C)C(=O)NCC(=O)N(C)[C@@H]1C(=O)N[C@@H](C)C(=O)N[C@H](C(=O)O)Cc2cc(N)c(O)c(c2)-c2cc1ccc2O | 16 µg/mL (≈ 17.9 µM) | 8 µg/mL (≈ 8.93 µM) | – | 32 µg/mL (≈ 35.7 µM) | > 64 µg/mL | 64 µg/mL (≈ 71.4 µM) | – | – | – | – | – | – | – |
| CCCCCCCCCCCCCCCC(=O)N(C)[C@H](CO)C(=O)N[C@H](C)C(=O)NCC(=O)N(C)[C@@H]1C(=O)N[C@@H](C)C(=O)N[C@H](C(=O)O)Cc2ccc(O)c(c2)-c2cc1ccc2O [ARYLOMYCIN C16] | 2 µg/mL (≈ 2.27 µM) | 0.25 µg/mL (≈ 0.284 µM) | 1 µg/mL (≈ 1.13 µM) | 4 µg/mL (≈ 4.54 µM) | > 64 µg/mL | 4 µg/mL (≈ 4.54 µM) | > 128 µg/mL | 8 µg/mL (≈ 9.08 µM) | 16 µg/mL (≈ 18.2 µM) | 8 µg/mL (≈ 9.08 µM) | 16 µg/mL (≈ 18.2 µM) | 8 µg/mL (≈ 9.08 µM) | 2 µg/mL (≈ 2.27 µM) |
